Entries after “also recorded” stand apart in the source; their conditions may differ. Where no end group is shown, it is not given here.
Assays:
[1] = system: GC-C knockout mouse intestine; conditions: cited from earlier work
[2] = system: GC-C knockout mouse kidneys; conditions: cited from earlier work
[3] = rat, mouse, and opossum forms; 37° C and neutral pH; cited from earlier work
[4] = system: chymotrypsin-like activity in the kidney; conditions: cited from earlier work
kidney = conditions: cited from earlier work
[5] = system: anesthetized rats (male Sprague Dawley); assay: Urinary sodium excretion; assay type: in vivo, rat
[6] = target: GC-C (GC-C-expressing T84 cell line) (Homo sapiens, UniProt P25092); assay: T84 cell-based cyclic GMP bioassay
Chain of GC-C (GC-C-expressing T84 cell line) (P25092 24-1073): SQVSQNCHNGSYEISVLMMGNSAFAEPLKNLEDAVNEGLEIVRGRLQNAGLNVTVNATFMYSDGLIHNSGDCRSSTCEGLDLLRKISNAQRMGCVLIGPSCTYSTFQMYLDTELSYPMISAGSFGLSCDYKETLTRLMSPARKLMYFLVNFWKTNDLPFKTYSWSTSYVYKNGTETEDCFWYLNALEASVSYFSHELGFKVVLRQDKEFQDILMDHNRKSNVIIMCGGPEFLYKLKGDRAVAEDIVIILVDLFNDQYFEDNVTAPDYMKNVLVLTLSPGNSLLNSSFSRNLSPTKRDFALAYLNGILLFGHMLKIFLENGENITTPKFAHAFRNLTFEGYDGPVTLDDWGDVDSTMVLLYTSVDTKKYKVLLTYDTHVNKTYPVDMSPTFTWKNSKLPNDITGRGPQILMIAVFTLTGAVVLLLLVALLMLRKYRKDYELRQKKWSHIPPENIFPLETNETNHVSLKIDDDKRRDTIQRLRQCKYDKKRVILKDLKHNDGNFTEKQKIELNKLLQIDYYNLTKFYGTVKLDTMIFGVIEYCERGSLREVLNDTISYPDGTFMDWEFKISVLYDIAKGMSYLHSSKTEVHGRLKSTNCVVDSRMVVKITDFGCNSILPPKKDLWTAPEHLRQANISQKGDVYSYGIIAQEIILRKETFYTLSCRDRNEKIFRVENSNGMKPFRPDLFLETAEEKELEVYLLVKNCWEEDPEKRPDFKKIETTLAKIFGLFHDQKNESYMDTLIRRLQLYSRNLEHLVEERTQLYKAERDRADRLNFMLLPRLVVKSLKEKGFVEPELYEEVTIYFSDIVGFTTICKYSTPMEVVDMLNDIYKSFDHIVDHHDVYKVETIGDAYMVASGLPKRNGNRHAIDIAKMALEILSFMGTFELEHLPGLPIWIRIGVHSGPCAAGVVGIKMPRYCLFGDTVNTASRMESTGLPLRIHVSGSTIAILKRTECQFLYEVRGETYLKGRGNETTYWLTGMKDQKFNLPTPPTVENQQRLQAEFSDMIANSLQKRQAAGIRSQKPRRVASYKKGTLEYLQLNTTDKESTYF
Outline: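 Test peptide diluted into bioassay medium (1 mM IBMX, 137 mM NaCl, 5.4 mM KCl, 1.3 mM CaCl2, 1.0 mM MgSO4, 4.2 mM NaHCO3, phosphates, phenol red, 10 mM HEPES), pH readjusted to 7.0 if required, then applied to T84 cells for 30 min. Cells lysed; cyclic GMP measured by radioimmunoassay. Concentration-response data fitted with the log(agonist) vs response equation.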

Substance: rat Ugn: rat form of uroguanylin; A and B forms interconvert rapidly (TDECELCINVACTGC; not fully specified (bridges); ends and bridges not checked; UniProt P70668 92-106, looked up)
- secretory response from the intestine [1]: only small, residual secretory responses
- natriuretic response from the kidneys [2]: apparently full natriuretic responses

Substance: guanylin (PGTCEICAYAACTGC; ends and bridges not checked; cysteine pairing not given here; UniProt Q02747 101-115, looked up) [Gn]
- rate of interconversion of the two conformations [3]: 1–2 cycles per sec
- susceptibility to proteolytic digestion ([4]; chymotrypsin-like activity in the kidney): susceptible to proteolytic digestion
- detectability in urine [4]: undetectable in urine
- kaliuretic activity, Gn versus Ugn (kidney; words): more kaliuretic than Ugn

Substance: uroguanylin (NDDCELCVNVACTGCL; ends and bridges not checked; cysteine pairing not given here; UniProt Q16661 97-112, looked up) [Ugn]
- rate of interconversion of the two conformations [3]: 1–2 cycles per sec
- natriuretic, kaliuretic, diuretic effect (kidney; every preparation that has been examined): natriuretic, kaliuretic, and diuretic in every preparation that has been examined
- natriuretic potency, Ugn versus Gn (kidney; words): a more potent natriuretic factor than Gn

Substance: CCELCCNPACTGCY (also: bicyclic or more (positions not given here)) [ST-core]
- natriuretic effect compared with huUgnA ([5]; iv infusion, cumulative 3 hour, Figure 6b, words): the maximal natriuresis elicited by ST-core was slightly less and the response was shifted to the right; also recorded: right-shifted, but otherwise quite similar to those evoked by huUgnA
- pharmacological profile of the renal responses (rank order) ([5]; rat, in vivo): huUgnB ≥ huUgnA ≈ ST core, with physiological antagonism by huUgnA at high concentration
- EC50 for cyclic GMP stimulation relative to huUgnA (fold lower) ([6]; T84 cells, no reference or data printed): about 10 fold
- pharmacological profile of GC-C-mediated responses (rank order) ([6]; described as well-established): ST core > huUgnA >> huUgnB, with all three peptides acting as pure agonists
